In ChEMBL document CHEMBL1150393, “Evaluation of radiolabeled (hetero)aromatic analogues of N-(2-diethylaminoethyl)-4-iodobenzamide for imaging and targeted radionuclide therapy of melanoma” (J Med Chem, 2008):

Key:
Thyroid gland [1] = test: Biodistribution in thyroid of C57BL/6 mouse bearing mouse B16-F0 cells at 0.74 to 0.92 MBq, iv after 6 hrs; type: ADME, organism-based; settings: in vivo
Procedure, shortened: (§1)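 [¹²⁵I]-labelled compound given iv by tail vein (0.1 µmol per mouse) to male C57BL6 mice bearing s.c. B16-F0 flank tumours (5 × 10⁵ cells in PBS). Two mice per time point were killed by CO₂, frozen in liquid nitrogen and cut into 40 µm cryosections, eight slices per mouse. Slice radioactivity was read on a multiwire proportional counter, converted to kBq/g and reported as %ID/g.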

[2] = Biodistribution in Stomach content of C57BL/6 mouse bearing mouse B16-F0 cells at 0.74 to 0.92 MBq, iv after 24 hrs; type: ADME, organism-based; settings: in vivo
Procedure, shortened: (§2)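 Male C57BL6 mice with s.c. left-flank B16-F0 melanoma (5 × 10⁵ cells in PBS). Two mice per time point frozen in liquid nitrogen after CO₂ sacrifice. Eight 40 µm whole-body cryosections per mouse read by multiwire proportional counter. cpm/mm² converted to kBq/g and expressed as %ID/g.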

[3] = Biodistribution in Stomach content of C57BL/6 mouse bearing mouse B16-F0 cells at 0.74 to 0.92 MBq, iv after 6 hrs; type: ADME, organism-based; settings: in vivo; procedure, shortened: as §2
Thyroid gland [4] = test: Biodistribution in thyroid of C57BL/6 mouse bearing mouse B16-F0 cells at 0.74 to 0.92 MBq, iv after 24 hrs; type: ADME, organism-based; settings: in vivo; procedure, shortened: as §1
[5] = Biodistribution in tumor of C57BL/6 mouse bearing mouse B16-F0 cells at 0.74 to 0.92 MBq, iv after 3 hrs; type: ADME, organism-based, Neoplasm; settings: in vivo; procedure, shortened: as §1
[6] = Ratio of drug level in tumor to lung of C57BL/6 mouse bearing mouse B16-F0 cells at 0.74 to 0.92 MBq, iv after 1 hr; type: ADME, organism-based; settings: in vivo
Procedure, shortened: (§3)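 Tumour and organ radioactive concentrations came from whole-body cryosection counting (40 µm slices, eight per mouse, two mice per time) after tail-vein injection of the [¹²⁵I]-labelled compound (0.1 µmol) into male C57BL6 mice bearing s.c. B16-F0 melanoma. Each value is the ratio of the tumour concentration to the organ concentration.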

[7] = Biodistribution in uvea of C57BL/6 mouse bearing mouse B16-F0 cells at 0.74 to 0.92 MBq, iv after 1 hr; type: ADME, organism-based, Uveal tract; settings: in vivo; procedure, shortened: as §1
[8] = Biodistribution in uvea of C57BL/6 mouse bearing mouse B16-F0 cells at 0.74 to 0.92 MBq, iv after 3 hrs; type: ADME, organism-based, Uveal tract; settings: in vivo; procedure, shortened: as §1
[9] = Ratio of drug level in tumor to lung of C57BL/6 mouse bearing mouse B16-F0 cells at 0.74 to 0.92 MBq, iv after 6 hrs; type: ADME, organism-based; settings: in vivo; procedure, shortened: as §3
[10] = Biodistribution in uvea of C57BL/6 mouse bearing mouse B16-F0 cells at 0.74 to 0.92 MBq, iv after 6 hrs; type: ADME, organism-based, Uveal tract; settings: in vivo; procedure, shortened: as §1
[11] = Ratio of drug level in tumor to liver of C57BL/6 mouse bearing mouse B16-F0 cells at 0.74 to 0.92 MBq, iv after 24 hrs; type: ADME, organism-based; settings: in vivo; procedure, shortened: as §3
Thyroid gland [12] = test: Biodistribution in thyroid of C57BL/6 mouse bearing mouse B16-F0 cells at 0.74 to 0.92 MBq, iv after 3 hrs; type: ADME, organism-based; settings: in vivo; procedure, shortened: as §1
[13] = Ratio of drug level in tumor to liver of C57BL/6 mouse bearing mouse B16-F0 cells at 0.74 to 0.92 MBq, iv after 3 hrs; type: ADME, organism-based; settings: in vivo; procedure, shortened: as §3
Kidney [14] = test: Biodistribution in kidney of C57BL/6 mouse bearing mouse B16-F0 cells at 0.74 to 0.92 MBq, iv after 6 hrs; type: ADME, organism-based; settings: in vivo; procedure, shortened: as §2
[15] = Biodistribution in tumor of C57BL/6 mouse bearing mouse B16-F0 cells at 0.74 to 0.92 MBq, iv after 24 hrs; type: ADME, organism-based, Neoplasm; settings: in vivo; procedure, shortened: as §1
Pancreas = test: Biodistribution in pancreas of C57BL/6 mouse bearing mouse B16-F0 cells at 0.74 to 0.92 MBq, iv after 1 hr; type: ADME, organism-based; settings: in vivo; procedure, shortened: as §2
Kidney [16] = test: Biodistribution in kidney of C57BL/6 mouse bearing mouse B16-F0 cells at 0.74 to 0.92 MBq, iv after 1 hr; type: ADME, organism-based; settings: in vivo; procedure, shortened: as §2
[17] = Biodistribution in Stomach content of C57BL/6 mouse bearing mouse B16-F0 cells at 0.74 to 0.92 MBq, iv after 1 hr; type: ADME, organism-based; settings: in vivo; procedure, shortened: as §2
Blood [18] = test: Biodistribution in blood of C57BL/6 mouse bearing mouse B16-F0 cells at 0.74 to 0.92 MBq, iv after 1 hr; type: ADME, organism-based; settings: in vivo; procedure, shortened: as §2
Muscle tissue [19] = test: Biodistribution in muscle of C57BL/6 mouse bearing mouse B16-F0 cells at 0.74 to 0.92 MBq, iv after 1 hr; type: ADME, organism-based; settings: in vivo; procedure, shortened: as §2
Muscle tissue [20] = test: Biodistribution in muscle of C57BL/6 mouse bearing mouse B16-F0 cells at 0.74 to 0.92 MBq, iv after 3 hrs; type: ADME, organism-based; settings: in vivo; procedure, shortened: as §2
[21] = Biodistribution in tumor of C57BL/6 mouse bearing mouse B16-F0 cells at 0.74 to 0.92 MBq, iv after 72 hrs; type: ADME, organism-based, Neoplasm; settings: in vivo; procedure, shortened: as §1
Kidney [22] = test: Biodistribution in kidney of C57BL/6 mouse bearing mouse B16-F0 cells at 0.74 to 0.92 MBq, iv after 3 hrs; type: ADME, organism-based; settings: in vivo; procedure, shortened: as §2
[23] = Biodistribution in tumor of C57BL/6 mouse bearing mouse B16-F0 cells at 0.74 to 0.92 MBq, iv after 6 hrs; type: ADME, organism-based, Neoplasm; settings: in vivo; procedure, shortened: as §1
[24] = Partition coefficient, log P in phosphate buffer solution at pH 7.4; type: physicochemical
Procedure, shortened: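 Shake-flask partition: 50 µM [¹²⁵I]-labelled compound in phosphate buffer pH 7.4 was mixed with 2 mL n-octanol. Each phase was γ-counted, P was taken as the octanol/buffer activity ratio, and log P was reported.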

[25] = Drug excretion in mouse B16-F0 cells bearing C57BL/6 mouse urine at 0.74 to 0.92 MBq, iv after 72 hrs; type: ADME, organism-based; settings: in vivo
Procedure, shortened: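 Urine was collected from two B16-F0 tumour-bearing C57BL6 mice for up to 72 h after iv tail-vein injection of the [¹²⁵I]-labelled compound (0.1 µmol). Samples were counted to give cumulative urinary excretion as %ID.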

[26] = Ratio of drug level in tumor to brain of C57BL/6 mouse bearing mouse B16-F0 cells at 0.74 to 0.92 MBq, iv after 1 hr; type: ADME, organism-based; settings: in vivo; procedure, shortened: as §3
Blood [27] = test: Biodistribution in blood of C57BL/6 mouse bearing mouse B16-F0 cells at 0.74 to 0.92 MBq, iv after 3 hrs; type: ADME, organism-based; settings: in vivo; procedure, shortened: as §2
[28] = Biodistribution in uvea of C57BL/6 mouse bearing mouse B16-F0 cells at 0.74 to 0.92 MBq, iv after 72 hrs; type: ADME, organism-based, Uveal tract; settings: in vivo; procedure, shortened: as §1
Blood [29] = test: Biodistribution in blood of C57BL/6 mouse bearing mouse B16-F0 cells at 0.74 to 0.92 MBq, iv after 6 hrs; type: ADME, organism-based; settings: in vivo; procedure, shortened: as §2
[30] = Biodistribution in uvea of C57BL/6 mouse bearing mouse B16-F0 cells at 0.74 to 0.92 MBq, iv after 24 hrs; type: ADME, organism-based, Uveal tract; settings: in vivo; procedure, shortened: as §1
Muscle tissue [31] = test: Biodistribution in muscle of C57BL/6 mouse bearing mouse B16-F0 cells at 0.74 to 0.92 MBq, iv after 6 hrs; type: ADME, organism-based; settings: in vivo; procedure, shortened: as §2
Spleen = test: Biodistribution in spleen of C57BL/6 mouse bearing mouse B16-F0 cells at 0.74 to 0.92 MBq, iv after 6 hrs; type: ADME, organism-based; settings: in vivo; procedure, shortened: as §1

Row | SMILES | Drug uptake (Thyroid gland [1]) [% ID/g] | Drug uptake [2] [% ID/g] | Drug uptake [3] [% ID/g] | Drug uptake (Thyroid gland [4]) [% ID/g] | Drug uptake [5] [% ID/g] | Ratio [6] | Drug uptake [7] [% ID/g] | Drug uptake [8] [% ID/g] | Ratio [9] | Drug uptake [10] [% ID/g] | Ratio [11] | Drug uptake (Thyroid gland [12]) [% ID/g] | Ratio [13] | Drug uptake (Kidney [14]) [% ID/g] | Drug uptake [15] [% ID/g] | Drug uptake (Kidney [16]) [% ID/g] | Drug uptake [17] [% ID/g] | Drug uptake (Blood [18]) [% ID/g] | Drug uptake (Muscle tissue [19]) [% ID/g] | Drug uptake (Muscle tissue [20]) [% ID/g] | further results
1 | CCN(CC)CCNC(=O)c1cc2c([125I])cccc2cn1.Cl.Cl | 48.93 | 0.75 | 28.44 | 88.65 | 7.1 | 1.96 | 18.08 | 13.87 | 3.86 | 18.02 | 16.4 | 35.71 | 3.52 | 2.11 | 7.1 | 4.62 | 23.01 | 2.15 | 0.74 | 0.43 | Drug uptake (Pancreas): 2.39 % ID/g; Drug uptake [21]: 3.1 % ID/g; Drug uptake (Kidney [22]): 2.66 % ID/g; Drug uptake [23]: 7.9 % ID/g; logD [24]: 1.65; Activity [25]: 49.9%; Ratio [26]: 24.23; Drug uptake (Blood [27]): 2.65 % ID/g; Drug uptake [28]: 9.73 % ID/g; Drug uptake (Blood [29]): 2.17 % ID/g; Drug uptake [30]: 14.55 % ID/g
2 | CCN(CC)CCNC(=O)c1cc2cc([125I])ccc2o1.Cl | 40.63 | 1.61 | 10.06 | 30.38 | 7.5 | 1.72 | 28.64 | 20.11 | 13.3 | 13.91 | 11.2 | 22.43 | 2.74 | 1.82 | 5 | 6.5 | 17.09 | 3.57 | 0.96 | 0.29 | Drug uptake (Muscle tissue [31]): 0.19 % ID/g; Drug uptake [21]: 2 % ID/g; Drug uptake (Kidney [22]): 3.09 % ID/g; Drug uptake [23]: 7.8 % ID/g; logD [24]: 1.57; Activity [25]: 21.4%; Ratio [26]: 6; Drug uptake (Blood [27]): 1.91 % ID/g; Drug uptake (Spleen): 11.34 % ID/g; Drug uptake [28]: 10.11 % ID/g; Drug uptake (Blood [29]): 1.28 % ID/g; Drug uptake [30]: 9.95 % ID/g
